In the library only some 2% were active in any assay of this set; here they are far more common.
GPR7 antagonist = antagonists of human GPR7 (neuropeptides B/W receptor 1). 1.1% of 290,000 active. inhibition, % at 4.4 µM. GPR7-expressing cells, fluorescence antagonist assay. P48145; in the data active = inhibition above about 16%, passing the limit was not always enough;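 note: cells stimulated with the agonist NPW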
Target sequence (P48145 whole entry, looked up): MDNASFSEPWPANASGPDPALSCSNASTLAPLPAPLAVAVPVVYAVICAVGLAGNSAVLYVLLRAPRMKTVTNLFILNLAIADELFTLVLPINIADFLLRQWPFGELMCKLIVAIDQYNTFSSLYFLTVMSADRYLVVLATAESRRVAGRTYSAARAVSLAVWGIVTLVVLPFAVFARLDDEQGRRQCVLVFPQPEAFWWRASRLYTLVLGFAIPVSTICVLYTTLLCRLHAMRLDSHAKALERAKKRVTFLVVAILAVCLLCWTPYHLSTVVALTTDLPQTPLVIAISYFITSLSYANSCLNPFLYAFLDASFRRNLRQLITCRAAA
HCV NS3 hel inh = HCV NS3 helicase inhibition; NS3 helicase DNA unwinding, Cy5 molecular beacon fluorescence; inhibition, % at 10.9 µM; 0.56% of 290,000 active; AID 1800;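 active = inhibition above the mean of all tested compounds plus 3 SD, set per campaign, cut at about 35% in these data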
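System: NS3 helicase fragment of HCV / Schedule: 1 h at 25 °C / Control set: DMSO alone as 0% and 110 µM thioflavine S as 100% / Reagent: Cy5/quencher beacon DNA duplex and ATP to start / Technique: Cy5 fluorescence / Replication: singlicate / Evaluation: % inhibition of end-to-start signal ratio versus controls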
EBNA-1 inh = blocks EBNA-1 binding to DNA; AID 1950; EBNA-1 DNA binding, fluorescence polarization; 0.34% of 300,000 active; inhibition, % at 14.8 µM; in the data active = inhibition above about 28%
FID counter = counter-screen for HCV NS3 helicase inhibitors: DNA intercalator displacement. DNA fluorescent intercalator displacement, fluorescence. inhibition, % at 7.9 µM. 0.17% of 290,000 active; in the data active = inhibition above about 37%;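 note: higher means more ethidium bromide displaced from hairpin DNA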
ZTA counter = counter-screen for EBNA-1 inhibitors: inhibitors of Epstein-Barr virus ZTA; ZTA-DNA binding, fluorescence polarization; inhibition, % at 11 µM; P03206; AID 2234; 0.15% of 320,000 active; in the data active = inhibition above about 33%
Target sequence (P03206 whole entry, looked up): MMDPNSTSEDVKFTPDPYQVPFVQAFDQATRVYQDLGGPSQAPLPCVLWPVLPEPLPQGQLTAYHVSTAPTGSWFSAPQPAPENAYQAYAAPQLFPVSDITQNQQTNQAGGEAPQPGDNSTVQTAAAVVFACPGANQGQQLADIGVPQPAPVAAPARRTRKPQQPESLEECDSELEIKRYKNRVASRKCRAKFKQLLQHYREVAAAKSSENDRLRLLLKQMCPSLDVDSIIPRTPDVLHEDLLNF
EBNA-1 inh conf = EBNA-1 (EBV) inhibition, confirmation. shares compounds with EBNA-1 inh. Recombinant EBNA-1 DBD, Cy5-DNA fluorescence polarization. inhibition, % at 14.8 µM. 35% of 830 active. AID 2292;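 active = mean inhibition across replicates above a set limit taken from the earlier primary screen, cut at about 28% in these data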
ZTA DNA inh trip = blocks Epstein-Barr virus ZTA in triplicate, EBNA-1 counter-screen; shares compounds with EBNA-1 inh; Zta-ZRE DNA binding, Cy5 fluorescence polarization; inhibition, % at 11.1 µM; 830 tested, under 10 active; AID 2328;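 active = mean inhibition over triplicates above a set limit taken from the primary EBNA-1 screen, cut at about 37% in these data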;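 note: purified full length Zta protein with Cy5 labeled ZRE DNA probe; inhibitors lower polarization by freeing the labeled DNA probe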
Hits are given with their value.

For COc1ccccc1-c1cc(C(F)(F)F)nc(NCc2ccco2)n1 the results were GPR7 antagonist inactive, HCV NS3 hel inh inactive, EBNA-1 inh 39.8, FID counter inactive, ZTA counter inactive, EBNA-1 inh conf inactive and ZTA DNA inh trip inactive.
`O=C(c1cc(-c2ccccc2)nc2ccccc12)N1CCCC1` gave GPR7 antagonist inactive, HCV NS3 hel inh inactive, EBNA-1 inh inactive, FID counter inactive and ZTA counter inactive.
Screening Cc1nc(-c2ccccc2)nc2[nH]c(-c3ccccc3)cc(=O)c12 returned GPR7 antagonist inactive, HCV NS3 hel inh inactive, EBNA-1 inh 27.6, FID counter inactive, ZTA counter inactive, EBNA-1 inh conf inactive and ZTA DNA inh trip inactive.
For CN(C)CCCNC(=O)c1ccccn1 the results were GPR7 antagonist inactive, HCV NS3 hel inh inactive, EBNA-1 inh inactive, FID counter inactive and ZTA counter inactive.
O=[N+]([O-])c1ccc(C[n+]2cc(-c3ccc(Cl)c(Cl)c3)n3c2CCCCC3)cc1 was read as GPR7 antagonist inactive, HCV NS3 hel inh inactive, EBNA-1 inh 33.1, FID counter inactive, ZTA counter inactive, EBNA-1 inh conf inactive and ZTA DNA inh trip inactive.
O=C(Oc1ccc(C(=S)N2CCOCC2)cc1)c1cccc(Cl)c1 was read as GPR7 antagonist inactive, HCV NS3 hel inh inactive, EBNA-1 inh inactive, FID counter inactive and ZTA counter inactive.
`COc1cccc(NC(=O)c2ccc3c(c2)CCCC3)c1` gave GPR7 antagonist inactive, HCV NS3 hel inh inactive, EBNA-1 inh inactive, FID counter inactive and ZTA counter inactive.
`O=C(Nc1ccc(Oc2ccc3c(c2)C(=O)N(c2ccc(O)cc2)C3=O)cc1)c1cccs1` gave GPR7 antagonist inactive, HCV NS3 hel inh inactive, EBNA-1 inh 28.4, FID counter inactive, ZTA counter inactive, EBNA-1 inh conf 55.3 and ZTA DNA inh trip inactive.
`Clc1ccc(Cl)c(OCCCCNCc2ccccc2)c1` gave GPR7 antagonist inactive, HCV NS3 hel inh inactive, EBNA-1 inh inactive, FID counter inactive and ZTA counter inactive.
`C(=N\Nc1cc(N2CCCCC2)ncn1)/c1ccco1` gave GPR7 antagonist inactive, HCV NS3 hel inh inactive, EBNA-1 inh inactive, FID counter inactive and ZTA counter inactive.
`COc1ccc(CNc2nc(NCc3ccc(OC)cc3)c3[nH]cnc3n2)cc1` gave EBNA-1 inh 39, ZTA counter inactive, EBNA-1 inh conf inactive and ZTA DNA inh trip inactive.
O=C(COc1ccc([N+](=O)[O-])cc1)Nc1ccc2c(c1)CCC2 was read as ZTA counter inactive.
Screening O=C(CSc1nnc(-c2ccc(Br)cc2)o1)Nc1cccc2ccccc12 returned GPR7 antagonist inactive, HCV NS3 hel inh inactive, EBNA-1 inh 40.2, FID counter inactive, ZTA counter inactive, EBNA-1 inh conf 51.5 and ZTA DNA inh trip inactive.
`Cc1ccc(Nc2cc(C)nc(NCc3ccccc3)n2)cc1` gave GPR7 antagonist inactive, HCV NS3 hel inh inactive, EBNA-1 inh inactive, FID counter inactive and ZTA counter inactive.
Screening COc1ccc(-c2nc(CS(=O)(=O)CC(=O)NCCCc3ccccc3)c(C)o2)cc1 returned GPR7 antagonist inactive, HCV NS3 hel inh inactive, EBNA-1 inh inactive, FID counter inactive and ZTA counter inactive.
OC(COc1ccccc1F)CN1CCC(Cc2ccccc2)CC1 (stereo unspecified) was read as GPR7 antagonist inactive, HCV NS3 hel inh inactive, EBNA-1 inh inactive, FID counter inactive and ZTA counter inactive.
Cc1ccc(NC(=O)c2sc3ncn(CC(=O)N4CCN(c5ccccn5)CC4)c(=O)c3c2C)cc1Cl was read as GPR7 antagonist inactive, HCV NS3 hel inh inactive, EBNA-1 inh 30.8, FID counter inactive, ZTA counter inactive, EBNA-1 inh conf inactive and ZTA DNA inh trip inactive.
`Cc1ccc(NC(=O)NCc2ccc3c(c2)OCO3)cc1C` gave GPR7 antagonist inactive, HCV NS3 hel inh inactive, EBNA-1 inh 29.5, FID counter inactive, ZTA counter inactive, EBNA-1 inh conf inactive and ZTA DNA inh trip inactive.
`CC(=O)c1ccc(NC(=S)N2CCN(c3cccc(Cl)c3)CC2)cc1` gave GPR7 antagonist inactive, HCV NS3 hel inh inactive, EBNA-1 inh inactive, FID counter inactive and ZTA counter inactive.
For O=S1(=O)N=C(N(CCO)/N=C/c2ccc(Br)cc2)c2ccccc21 the results were GPR7 antagonist inactive, HCV NS3 hel inh inactive, EBNA-1 inh 31.6, FID counter inactive, ZTA counter inactive, EBNA-1 inh conf inactive and ZTA DNA inh trip inactive.
For Cc1nn(Cc2ccccc2)c2ncccc12 the results were GPR7 antagonist inactive, HCV NS3 hel inh inactive, EBNA-1 inh inactive, FID counter inactive and ZTA counter inactive.
`NS(=O)(=O)c1ccc(NC(=O)/C=C/c2ccc3c(c2)OCO3)cc1` gave GPR7 antagonist inactive, HCV NS3 hel inh inactive, EBNA-1 inh 43.8, FID counter inactive, ZTA counter inactive, EBNA-1 inh conf inactive and ZTA DNA inh trip inactive.
For CCC1(c2ccccc2)NC(=O)N(CC(=O)Nc2cc(S(=O)(=O)N3CCCCC3)ccc2OC(C)C)C1=O (stereo unspecified) the results were EBNA-1 inh inactive and ZTA counter inactive.
For Cc1ccc(NC(=O)CN2C(=O)N/C(=C/c3cccn3-c3ccc(C(=O)O)cc3)C2=O)cc1 the results were GPR7 antagonist inactive, HCV NS3 hel inh inactive, EBNA-1 inh 37.1, FID counter inactive, ZTA counter inactive, EBNA-1 inh conf inactive and ZTA DNA inh trip 40.0.
CC(C)Cn1cc(C(=O)NCc2cccs2)c2c3ccccc3n(C)c2c1=O was read as GPR7 antagonist inactive, HCV NS3 hel inh inactive, EBNA-1 inh 38, FID counter inactive, ZTA counter inactive, EBNA-1 inh conf inactive and ZTA DNA inh trip inactive.
For COc1ccc2[nH]c3nc(SCc4nnc(-c5ccc(C)cc5)o4)nnc3c2c1 the results were GPR7 antagonist inactive, HCV NS3 hel inh inactive, EBNA-1 inh 54.6, FID counter inactive, ZTA counter inactive, EBNA-1 inh conf 39.7 and ZTA DNA inh trip inactive.
Screening CCc1nnc(NC(=O)CSCc2cc(=O)n3nc(C)sc3n2)s1 returned GPR7 antagonist inactive, HCV NS3 hel inh inactive, EBNA-1 inh inactive, FID counter inactive and ZTA counter inactive.
`CCc1cccc(NC(=O)CN(c2ccc(C)cc2)S(=O)(=O)c2c(C)noc2C)c1` gave GPR7 antagonist inactive, HCV NS3 hel inh inactive, EBNA-1 inh inactive, FID counter inactive and ZTA counter inactive.
For COc1ccc(S(=O)(=O)Nc2cc(Sc3ncn[nH]3)c(O)c3ccccc23)cc1 the results were GPR7 antagonist inactive, HCV NS3 hel inh inactive and FID counter inactive.
For FC(F)(F)c1cc(-c2ccco2)nc(NCc2ccccc2)n1 the results were GPR7 antagonist inactive, HCV NS3 hel inh inactive, EBNA-1 inh inactive, FID counter inactive and ZTA counter inactive.

High-throughput results deposited in PubChem BioAssay by The Scripps Research Institute Molecular Screening Center.
